Measurements reported in ChEMBL document CHEMBL4270536, “Preparation, characterisation and biological evaluation of new N-phenyl amidobenzenesulfonates and N-phenyl ureidobenzenesulfonates inducing DNA double-strand breaks. Part 3. Modulation of ring A” (Eur J Med Chem, 2018).

Legend:
M21 [1] = experiment: Antiproliferative activity against human M21 cells after 48 hrs by SRB assay; type: functional, cell-based; conditions: M21, 48 h
Summary of the method: (§1)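 Cells grown in DMEM with 5% FBS at 37 C; seeded per well at 2.5 x 10^3 (HT-1080), 4.0 x 10^3 (HT-29), 3.0 x 10^3 (M21) or 2.5 x 10^3 (MCF7). Drugs from 40 mM DMSO stock, serial dilutions, final 100 µM to 78 nM, DMSO <0.5%.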

HT-1080 = experiment: Antiproliferative activity against human HT1080 cells after 48 hrs by SRB assay; type: functional, cell-based; conditions: HT-1080, 48 h; summary of the method: as §1
M21 [2] = experiment: Cell cycle arrest in human M21 cells assessed as accumulation at G2/M phase at 2 times IC50 after 24 hrs by DAPI staining based flow cytometry relative to control; type: functional
Summary of the method: (§2)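 Flow cytometry in M21 cells seeded in six-well plates, allowed 24 h, then exposed 24 h to drug (2- or 5-fold IC50); DMSO 0.5% control. Trypsinized, PBS-washed, fixed in ice-cold EtOH, stained with 2 mg/mL DAPI in PBS; sub-G1, G0/G1, S and G2/M fractions measured on LSR II cytometer.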

HT-29 = experiment: Antiproliferative activity against human HT-29 cells after 48 hrs by SRB assay; type: functional, cell-based; conditions: HT-29, 48 h; summary of the method: as §1
MCF7 = experiment: Antiproliferative activity against human MCF7 cells after 48 hrs by SRB assay; type: functional, cell-based; conditions: MCF7, 48 h; summary of the method: as §1
M21 [3] = experiment: Cell cycle arrest in human M21 cells assessed as accumulation at G0/G1 phase at 2 times IC50 after 24 hrs by DAPI staining based flow cytometry relative to control; type: functional; summary of the method: as §2
M21 [4] = experiment: Cell cycle arrest in human M21 cells assessed as accumulation at sub-G1 phase at 2 times IC50 after 24 hrs by DAPI staining based flow cytometry relative to control; type: functional; summary of the method: as §2
M21 [5] = experiment: Cell cycle arrest in human M21 cells assessed as accumulation at S phase at 2 times IC50 after 24 hrs by DAPI staining based flow cytometry relative to control; type: functional; summary of the method: as §2
M21 [6] = experiment: Cell cycle arrest in human M21 cells assessed as accumulation at sub-G1 phase at 2 times IC50 after 24 hrs by DAPI staining based flow cytometry relative to control
M21 [7] = experiment: Cell cycle arrest in human M21 cells assessed as accumulation at G2/M phase at 2 times IC50 after 24 hrs by DAPI staining based flow cytometry relative to control
M21 [8] = experiment: Cell cycle arrest in human M21 cells assessed as accumulation at S phase at 2 times IC50 after 24 hrs by DAPI staining based flow cytometry relative to control
M21 [9] = experiment: Cell cycle arrest in human M21 cells assessed as accumulation at G0/G1 phase at 2 times IC50 after 24 hrs by DAPI staining based flow cytometry relative to control
[10] = Alkylating activity at DNA (unknown origin) after 90 mins by colorimetric NBP assay; type: functional
Summary of the method: (§3)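 NBP alkylation kinetics (Bardos colorimetric method): 400 nmol drug in 1 mL ethanol mixed with 1 mL NBP (10% v/v in 95% ethanol), 1 mL 50 mM acetate buffer pH 4.3 and 1 mL ethanol, kept on ice, then heated at 80 C in shaking water bath; stopped on ice 5 min after 0, 30, 60, 90 min. Rate constant from linear regression of absorbance curve; chlorambucil as positive control.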

[11] = Alkylating activity at DNA (unknown origin) after 90 mins by colorimetric NBP assay relative to chlorambucil; type: functional; summary of the method: as §3

Compound	IC50 (M21 [1])	IC50 (HT-1080)	Activity (M21 [2])	IC50 (HT-29)	IC50 (MCF7)	Activity (M21 [3])	Activity (M21 [4])	Activity (M21 [5])	Activity (M21 [6])	Activity (M21 [7])	Activity (M21 [8])	Activity (M21 [9])	K [10]	fold change (FC) [11]
CC(C)C(=O)Nc1ccc(S(=O)(=O)Oc2ccccc2I)cc1	13 µM	3.3 µM	14.2%	13 µM	8.1 µM	62%	0.2%	23.6%						
CC(C)C(=O)Nc1cccc(S(=O)(=O)Oc2ccccc2C(C)C)c1	17 µM	16 µM	32.5%	16 µM	13 µM	54.5%	0.1%	12.9%						
O=C(CCl)Nc1ccc(S(=O)(=O)Oc2ccccc2I)cc1	3.9 µM	0.6 µM	12.1%	4.1 µM	2.5 µM	71.1%	0.3%	16.5%						
CC(C)c1ccccc1OS(=O)(=O)c1ccc(NC(=O)NCC2CCCC2)cc1	6.6 µM	6 µM		6.8 µM	7.1 µM				0.1%	21.7%	14.3%	63.9%		
O=C(CCCCl)Nc1ccc(S(=O)(=O)Oc2ccccc2I)cc1	7.2 µM	12 µM	40.7%	9.1 µM	6.3 µM	42%	0.2%	17.1%						
CC(C)C(=O)Nc1ccc(S(=O)(=O)Oc2ccccc2C(C)C)cc1	11 µM	4.9 µM	10.5%	14 µM	8.6 µM	62%	0.2%	27.3%						
CC(C)(C)C(=O)Nc1ccc(S(=O)(=O)Oc2ccccc2I)cc1	8.3 µM	2.6 µM	15.9%	9.5 µM	6.6 µM	55%	0%	29.1%						
CCCCCC(=O)Nc1cccc(S(=O)(=O)Oc2ccccc2C(C)C)c1	11 µM	11 µM	13.5%	19 µM	12 µM	69%	1.5%	16%						
O=C(O)CCCc1ccc(N(CCCl)CCCl)cc1													5.3 ×10⁻³ /s	
CC(=O)Nc1ccc(S(=O)(=O)Oc2ccccc2I)cc1	27 µM	17 µM		23 µM	27 µM									
CC(C)c1ccccc1OS(=O)(=O)c1ccc(NC(=O)NC2CCCC2)cc1	6.1 µM	3.9 µM		7.4 µM	6.2 µM				0.1%	27.2%	12.5%	60.2%		
CCC(=O)Nc1cccc(S(=O)(=O)Oc2ccccc2C(C)C)c1	25 µM	12 µM		22 µM	14 µM									
CC(C)c1ccccc1OS(=O)(=O)c1ccc(NC(=O)CCCCl)cc1	5.1 µM	3.8 µM	25.2%	6.2 µM	5.2 µM	55.3%	0.2%	19.3%						
O=C(NCC1CCCC1)Nc1ccc(S(=O)(=O)Oc2ccccc2I)cc1	7.6 µM	6.1 µM		7.6 µM	6.6 µM				0.1%	24.8%	18.9%	56.2%		
CC(C)c1ccccc1OS(=O)(=O)c1ccc(NC(=O)CCl)cc1	3.9 µM	1 µM	21%	5.6 µM	2.9 µM	60.9%	0.1%	18%						
CC(C)c1ccccc1OS(=O)(=O)c1cccc(NC(=O)CCCl)c1	> 40 µM	8.2 µM		11 µM	12 µM									
CCCCCNC(=O)Nc1ccc(S(=O)(=O)Oc2ccccc2C(C)C)cc1	4.6 µM	4.7 µM		4.9 µM	4 µM				0.3%	26.9%	12.2%	60.6%		
O=C(NCCCl)Nc1ccc(S(=O)(=O)Oc2ccccc2I)cc1									0.1%	12.2%	30.9%	56.8%	0.071 ×10⁻³ /s	75
CCCCCC(=O)Nc1ccc(S(=O)(=O)Oc2ccccc2C(C)C)cc1	6.7 µM	6.3 µM	26.6%	6.4 µM	5.3 µM	41.4%	3.7%	28.3%						
CCCCCC(=O)Nc1ccc(S(=O)(=O)Oc2ccccc2I)cc1	11 µM	9.6 µM	44.3%	13 µM	10 µM	42.6%	0.2%	12.9%						
CC(C)c1ccccc1OS(=O)(=O)c1ccc(NC(=O)NCCCl)cc1													0.0034 ×10⁻³ /s	1600
CC(C)c1ccccc1OS(=O)(=O)c1cccc(NC(=O)C(C)(C)C)c1	13 µM	11 µM	18.2%	19 µM	14 µM	61.1%	0.7%	20%						
CCCC(=O)Nc1cccc(S(=O)(=O)Oc2ccccc2C(C)C)c1	20 µM	15 µM	18.4%	13 µM	9.4 µM	64.2%	3%	14.4%						
O=C(Nc1ccc(S(=O)(=O)Oc2ccccc2I)cc1)NC1CC1	11 µM	1.3 µM		14 µM	7.4 µM				0.1%	11.5%	26.9%	61.5%		
CCCCCNC(=O)Nc1ccc(S(=O)(=O)Oc2ccccc2I)cc1	5.9 µM	6.9 µM		6.6 µM	5.4 µM				0.1%	23%	14.7%	62.2%		
CC(=O)Nc1ccc(S(=O)(=O)Oc2ccccc2C(C)C)cc1	21 µM	12 µM		23 µM	16 µM								0.36 ×10⁻³ /s	14
CC(C)c1ccccc1OS(=O)(=O)c1cccc(NC(=O)CCl)c1	3.9 µM	0.78 µM	18.8%	4.5 µM	2.2 µM	64.1%	0%	17.1%						
CCCNC(=O)Nc1ccc(S(=O)(=O)Oc2ccccc2C(C)C)cc1	5.1 µM	0.68 µM		6.3 µM	2.7 µM				0.3%	10%	25.1%	64.6%	0.027 ×10⁻³ /s	200
CCNC(=O)Nc1ccc(S(=O)(=O)Oc2ccccc2CC)cc1													0.032 ×10⁻³ /s	170
CC(=O)Nc1cccc(S(=O)(=O)Oc2ccccc2C(C)C)c1	31 µM	21 µM		27 µM	21 µM									
